# What was measured:
# [1] = Selectivity index, ratio of TC50 for human HepG2(2.2.15) cells to IC50 for HBV infected in human HepG2(2.2.15) cells assessed as inhibition of viral DNA replication
# How it was run: (§1)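 Selectivity index computed as TC50 (MTS, HepG2 2.2.15, 3 days) divided by IC50 for HBsAg, HBeAg or virion DNA inhibition in the same cell line.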
# Hepatitis B virus [2] = assay: Antiviral activity against HBV infected in human HepG2(2.2.15) cells assessed as inhibition of surface antigen secretion by EIA; assay type: functional, organism-based
# How it was run: (§2)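 HepG2 2.2.15 cells (HepG2 stably carrying a head-to-tail HBV DNA dimer; MEM, 10% FBS, 37 °C, 5% CO2) treated with compound for 3 days; conditioned medium assayed for secreted HBsAg and HBeAg by enzyme immunoassay; mean and SD, n = 3; IC50 taken as 50% inhibitory concentration.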
# [3] = Selectivity index, ratio of TC50 for human HepG2(2.2.15) cells to IC50 for HBV infected in human HepG2(2.2.15) cells assessed as inhibition of e antigen secretion; how it was run: as §1
# Hepatitis B virus [4] = assay: Antiviral activity against HBV infected in human HepG2(2.2.15) cells assessed as inhibition of viral DNA replication; assay type: functional, organism-based
# How it was run: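 Secreted virion DNA from HepG2 2.2.15 cells after 3 days of compound treatment; HBV DNA isolated from conditioned medium and quantified by SYBR Green real-time PCR (45 cycles, 95 °C 15 s / 58 °C 1 min); mean and SD, n = 3; IC50 as 50% inhibitory concentration.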
# [5] = Cytotoxicity against human HepG2(2.2.15) cells; assay type: cell-based; conditions: read-out: TC50 (the source's name)
# How it was run: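 Cytotoxicity by MTS: HepG2 2.2.15 cells seeded at 4×10^4 cells/ml for 24 h, exposed to serial dilutions 2.5–160 µg/ml for 3 days; four replicates, viability expressed relative to untreated control; TC50 as 50% cytotoxic concentration.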
# Hepatitis B virus [6] = assay: Antiviral activity against HBV infected in human HepG2(2.2.15) cells assessed as inhibition of e antigen secretion by EIA; assay type: functional, organism-based; how it was run: as §2
# [7] = Selectivity index, ratio of TC50 for human HepG2(2.2.15) cells to IC50 for HBV infected in human HepG2(2.2.15) cells assessed as inhibition of surface antigen secretion; how it was run: as §1
IC50 (Hepatitis B virus [2]) [µg/mL],IC50 (Hepatitis B virus [4]) [µg/mL],IC50 (Hepatitis B virus [6]) [µg/mL],Compound,Selectivity Index [1],Selectivity Index [3],CC50 [5] [µg/mL],Selectivity Index [7]
4.17,7.44,12.8,C[C@@]12CC[C@@H]3[C@@](CC[C@H]4[C@@]3(C)CCC[C@@]4(C)NC(=O)c3ccc(F)cc3)(CC1=O)C2,2.65,1.54,19.7,4.73
35.6,,,C[C@@]12CC[C@@H]3[C@@](CC[C@H]4[C@@]3(C)CCC[C@@]4(C)NC(=O)c3ccccc3)(CC1=O)C2,,,48.5,1.36
20.8,,,C[C@@]12CC[C@@H]3[C@@](CC[C@H]4[C@@]3(C)CCC[C@@]4(C)NC(=O)c3ccc(Cl)cc3)(CC1=O)C2,,,21.6,1.04
32.5,,,CCC(=O)N[C@]1(C)CCC[C@@]2(C)[C@@H]3CC[C@@]4(C)C[C@]3(CC[C@@H]21)CC4=O,,,87.5,2.7
10.5,,,C[C@@]12CC[C@@H]3[C@@](CC[C@H]4[C@@]3(C)CCC[C@@]4(C)NC(=O)c3ccc(Br)cc3)(CC1=O)C2,,,14.9,1.41
49.1,41,,Nc1ccn([C@@H]2CS[C@H](CO)O2)c(=O)n1 [LAMIVUDINE],5,,205,4.17
